Assay results published in ChEMBL document CHEMBL4706499, “PTG-0861: A novel HDAC6-selective inhibitor as a therapeutic strategy in acute myeloid leukaemia” (Eur J Med Chem, 2020).

Experiments:
[1] = target: Histone deacetylase 3 (Homo sapiens, UniProt O15379); assay: Inhibition of recombinant full length human HDAC3 expressed in SF9 baculovirus using FAM- labelled acetylated peptide as substrate measured by Electrophoretic mobility shift assay
[2] = target: T1, Histone deacetylase 11 (Homo sapiens, UniProt Q96DB2); assay: Inhibition of recombinant full length human HDAC11 expressed in SF9 baculovirus using FAM- labelled acetylated peptide as substrate measured by Electrophoretic mobility shift assay
T1 sequence (Q96DB2 whole entry): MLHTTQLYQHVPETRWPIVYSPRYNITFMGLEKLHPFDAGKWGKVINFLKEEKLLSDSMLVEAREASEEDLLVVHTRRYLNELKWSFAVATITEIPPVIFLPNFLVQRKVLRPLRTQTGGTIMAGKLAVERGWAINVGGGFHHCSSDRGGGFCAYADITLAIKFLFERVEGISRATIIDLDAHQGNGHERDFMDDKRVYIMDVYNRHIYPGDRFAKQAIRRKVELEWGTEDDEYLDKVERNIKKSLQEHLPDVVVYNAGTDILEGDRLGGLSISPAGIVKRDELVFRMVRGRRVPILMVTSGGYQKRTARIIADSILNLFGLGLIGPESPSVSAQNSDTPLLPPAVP

[3] = target: Histone deacetylase 5 (Homo sapiens, UniProt Q9UQL6); assay: Inhibition of recombinant full length human HDAC5 expressed in SF9 baculovirus using FAM- labelled acetylated peptide as substrate measured by Electrophoretic mobility shift assay
Histone deacetylase 5, sequence (Q9UQL6 whole entry): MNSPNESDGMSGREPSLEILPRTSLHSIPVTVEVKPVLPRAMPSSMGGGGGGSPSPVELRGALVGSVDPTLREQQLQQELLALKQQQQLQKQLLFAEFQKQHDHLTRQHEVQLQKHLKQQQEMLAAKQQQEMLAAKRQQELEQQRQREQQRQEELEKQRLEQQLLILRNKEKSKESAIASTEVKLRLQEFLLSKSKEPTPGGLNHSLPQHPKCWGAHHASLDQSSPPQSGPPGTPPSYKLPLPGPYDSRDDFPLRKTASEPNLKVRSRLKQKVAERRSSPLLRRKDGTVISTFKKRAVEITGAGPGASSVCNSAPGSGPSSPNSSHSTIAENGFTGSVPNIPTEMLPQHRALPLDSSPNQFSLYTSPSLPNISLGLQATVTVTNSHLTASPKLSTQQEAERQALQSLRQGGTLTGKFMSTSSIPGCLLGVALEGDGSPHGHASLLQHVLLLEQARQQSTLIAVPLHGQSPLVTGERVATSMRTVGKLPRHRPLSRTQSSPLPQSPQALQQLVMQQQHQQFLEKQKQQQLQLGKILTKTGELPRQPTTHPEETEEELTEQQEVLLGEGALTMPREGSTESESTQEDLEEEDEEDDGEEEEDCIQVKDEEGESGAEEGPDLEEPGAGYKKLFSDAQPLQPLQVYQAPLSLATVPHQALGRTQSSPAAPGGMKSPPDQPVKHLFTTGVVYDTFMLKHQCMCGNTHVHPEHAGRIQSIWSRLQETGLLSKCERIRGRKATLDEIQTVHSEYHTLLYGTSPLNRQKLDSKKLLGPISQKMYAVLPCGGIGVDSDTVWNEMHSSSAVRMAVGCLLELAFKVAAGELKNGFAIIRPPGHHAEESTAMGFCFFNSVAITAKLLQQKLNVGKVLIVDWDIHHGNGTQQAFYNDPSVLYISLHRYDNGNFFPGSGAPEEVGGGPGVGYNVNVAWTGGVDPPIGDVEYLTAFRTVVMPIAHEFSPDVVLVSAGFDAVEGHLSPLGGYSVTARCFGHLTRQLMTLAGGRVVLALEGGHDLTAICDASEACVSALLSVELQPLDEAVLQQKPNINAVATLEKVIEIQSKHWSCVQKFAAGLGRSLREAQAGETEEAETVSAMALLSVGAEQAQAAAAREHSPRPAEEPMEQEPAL

[4] = target: T2, Polyamine deacetylase HDAC10 (Homo sapiens, UniProt Q969S8); assay: Inhibition of recombinant full length human HDAC10 expressed in SF9 baculovirus using FAM- labelled acetylated peptide as substrate measured by Electrophoretic mobility shift assay
T2 sequence (Q969S8 whole entry): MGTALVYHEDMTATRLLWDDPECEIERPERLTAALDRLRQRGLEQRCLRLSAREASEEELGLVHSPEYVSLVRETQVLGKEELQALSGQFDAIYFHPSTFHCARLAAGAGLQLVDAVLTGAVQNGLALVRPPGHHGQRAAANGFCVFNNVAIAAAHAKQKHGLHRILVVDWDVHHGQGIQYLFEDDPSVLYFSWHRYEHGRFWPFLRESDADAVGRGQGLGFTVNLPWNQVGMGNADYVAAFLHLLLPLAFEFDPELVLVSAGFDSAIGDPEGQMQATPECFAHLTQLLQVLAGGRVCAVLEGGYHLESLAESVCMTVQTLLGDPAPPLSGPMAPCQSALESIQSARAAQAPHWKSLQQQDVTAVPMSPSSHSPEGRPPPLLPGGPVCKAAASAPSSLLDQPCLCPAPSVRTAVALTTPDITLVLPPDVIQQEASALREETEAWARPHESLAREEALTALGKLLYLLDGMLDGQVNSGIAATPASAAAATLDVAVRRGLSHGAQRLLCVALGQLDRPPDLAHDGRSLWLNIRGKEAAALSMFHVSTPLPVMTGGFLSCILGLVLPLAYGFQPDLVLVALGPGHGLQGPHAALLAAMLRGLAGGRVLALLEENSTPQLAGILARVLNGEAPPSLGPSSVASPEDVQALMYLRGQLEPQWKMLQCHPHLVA

[5] = tested on: MV4-11; assay: Induction of apoptosis in human MV4-11 cells assessed as viable cells at 2 microM measured after 18 hrs by Annexin V/Propidium iodide stain based Flow cytometry assay (reference value: 53.27%); format: functional; conditions: read-out: Activity
[6] = tested on: MV4-11; assay: Induction of apoptosis in human MV4-11 cells assessed as late apoptotic cells at 0.5 microM measured after 18 hrs by Annexin V/Propidium iodide stain based Flow cytometry assay (reference value: 4.91%); format: functional
[7] = tested on: MV4-11; assay: Induction of apoptosis in human MV4-11 cells assessed as late apoptotic cells at 0.25 microM measured after 18 hrs by Annexin V/Propidium iodide stain based Flow cytometry assay (reference value: 4.91%); format: functional
[8] = tested on: MV4-11; assay: Induction of apoptosis in human MV4-11 cells assessed as viable cells at 0.25 microM measured after 18 hrs by Annexin V/Propidium iodide stain based Flow cytometry assay (reference value: 53.27%); format: functional; conditions: read-out: Activity
[9] = Apparent permeability across apical to basolateral side in human Caco2 cells measured after 2 hrs by LC-MS/MS method; format: ADME, cell-based; conditions: Caco-2
Summary of the method: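 Bidirectional Caco-2 permeability was measured as Papp in the apical-to-basolateral and basolateral-to-apical directions. The efflux ratio was calculated from the two directional Papp values.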

Histone deacetylase 3, sequence (O15379 whole entry): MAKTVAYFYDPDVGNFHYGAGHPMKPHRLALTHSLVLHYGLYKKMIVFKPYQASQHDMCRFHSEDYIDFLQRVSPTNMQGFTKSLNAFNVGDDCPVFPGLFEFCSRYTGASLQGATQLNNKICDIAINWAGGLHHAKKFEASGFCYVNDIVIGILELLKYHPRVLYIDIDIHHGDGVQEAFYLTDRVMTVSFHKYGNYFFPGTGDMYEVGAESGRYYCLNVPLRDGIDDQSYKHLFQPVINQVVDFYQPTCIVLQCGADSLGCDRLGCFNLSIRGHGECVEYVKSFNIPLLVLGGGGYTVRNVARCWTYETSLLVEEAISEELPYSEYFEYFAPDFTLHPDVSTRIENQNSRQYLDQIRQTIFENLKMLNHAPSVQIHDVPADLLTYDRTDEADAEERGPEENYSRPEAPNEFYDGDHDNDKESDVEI

IC50 [1]: 215 nM | IC50 [2]: > 1000 nM | IC50 [3]: > 1000 nM | IC50 [4]: > 1000 nM | Papp A→B at 2 h [9]: 1.33 ×10⁻⁶ cm/s
SMILES: O=C(NO)c1ccc(CNC(=O)c2c(F)c(F)c(F)c(F)c2F)cc1
viability at 2 µM [5]: 20.2% | Activity [6]: 7.46% | Activity [7]: 5.13% | viability at 0.25 µM [8]: 52.3%
